Screening results: PubChem, The Scripps Research Institute Molecular Screening Center
CHO-K1 Ca antag: counter-screen for M1 antagonists: effect in parental CHO-K1 cells. ATP-induced calcium, Fluo-8 fluorescence. inhibition, % at 3 µM. actives 0.6% (n = 360,000). AID 602250;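 active = inhibition above a per-plate cutoff, the plate's mean sample inhibition plus 3 SD, cut at about 24% in these data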
OX1R antag-1: antagonists of human orexin 1 receptor (OX1R); actives 1.8% (n = 330,000); Orexin/Hypocretin receptor type 1 (Homo sapiens), O43613; inhibition, % at 6.6 µM; OX1R-expressing cells, FRET antagonist read-out; in the data active = inhibition mostly above about 38%, no sharp cut-off; inactive = mostly below about 40%
Target sequence (O43613 whole entry, looked up): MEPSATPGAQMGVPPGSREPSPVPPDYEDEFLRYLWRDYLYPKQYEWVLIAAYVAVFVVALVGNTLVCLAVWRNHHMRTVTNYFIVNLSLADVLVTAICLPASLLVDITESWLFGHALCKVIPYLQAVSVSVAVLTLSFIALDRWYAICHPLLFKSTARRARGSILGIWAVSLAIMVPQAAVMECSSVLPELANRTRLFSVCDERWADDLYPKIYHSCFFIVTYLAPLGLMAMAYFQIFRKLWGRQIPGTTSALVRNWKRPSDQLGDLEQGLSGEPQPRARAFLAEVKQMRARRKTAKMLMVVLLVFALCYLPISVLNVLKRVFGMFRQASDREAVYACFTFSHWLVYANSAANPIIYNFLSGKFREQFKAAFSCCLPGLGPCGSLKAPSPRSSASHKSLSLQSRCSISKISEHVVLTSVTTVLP
CHO parental Ca: ATP-evoked calcium signal inhibitors, parental CHO, primary screen, counter-screen for OX1R antagonist project, cell-based, fluorescence, Fluo-8 calcium dye | parental CHO-K1, ATP-induced calcium, Fluo-8 fluorescence | inhibition, % at 5.6 µM | actives 0.63% (n = 330,000) | AID 463079, 2010;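 active = inhibition above that plate's mean sample inhibition plus 3 SD, cut at about 26% in these data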
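Assay system: parental CHO cells; Read-out basis: percent inhibition of ATP-evoked calcium rise, normalized to controls; Benchmarks: ATP and no-ATP DMSO wells; Compound dosing: single nominal dose of 5.6 µM per compound; Signal: Fluo-8 calcium dye fluorescence; Also added: ATP as calcium-mobilizing challenge; Repeats: singlicate.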
OX1R antag-2: OX1R (HCRTR1) antagonists, primary screen, fluorescence, CHO/OX1R cells, Fluo-8 calcium, orexin A | Orexin/Hypocretin receptor type 1 (Homo sapiens), O43613 | Fluo-8 calcium fluorescence | inhibition, % at 5 µM | actives 0.43% (n = 330,000);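 active = inhibition above its plate's threshold, mean inhibition of all tested compounds on the plate plus 3 SD, cut at about 37% in these data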
CHO-K1 Ca PAM: nonselective calcium activators in parental CHO-K1 cells, primary screen, counter-screen for M1 PAM project, cell-based, Fluo-8 calcium fluorescence, full deck, 1536-well; ATP EC20; 0% at ATP EC20, 100% at ATP max; activation, % at 3 µM; actives 0.02% (n = 360,000);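 active = activation above the run cutoff, the mean activation of all test compounds plus 3 SD, cut at about 40% in these data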;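 also: peak over basal fluorescence ratio in a 140 s read after ATP addition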
M1 ag parental: counter-screen for M1 agonists: effect in parental CHO-K1 cells; Fluo-8 calcium fluorescence; scaled to maximal ATP response, vehicle zero; activation, % at 3 µM; actives 0.48% (n = 360,000); in the data active = activation above about 15%;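 also: untransfected CHO-K1 host cells lacking M1 receptor as counterscreen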
A number is an active result; . = inactive; / = no result given. Most compounds without a hit are left out; they make up all but 2.9% or so of the library.

SMILES	CHO-K1 Ca antag	OX1R antag-1	CHO parental Ca	OX1R antag-2	CHO-K1 Ca PAM	M1 ag parental
O=C1C2C3C=CC(C3)C2C(=O)N1c1ccccc1OS(=O)(=O)c1ccccc1 (centres undefined)	.	71	.	.	.	.
N=c1c(C(=O)NC2CCCCC2)cc2c(=O)n3ccccc3nc2n1CC1CCCO1 (centres undefined)	.	60.3	.	.	.	.
Cc1cc2cc(CCNC(=O)C(=O)c3c[nH]c4ccccc34)c(=O)[nH]c2cc1C	.	65	.	.	.	.
COc1ccc(Nc2nc(N)nc(CSC(=S)N3CCCCC3)n2)cc1	.	.	.	.	.	.
CC(NC(=O)CN1C(=O)NC2(CCc3ccccc32)C1=O)c1ccc2c(c1)OCCO2 (centres undefined)	.	.	.	.	.	.
CCCCn1c(=NC(=O)c2ccco2)c(C(=O)OCC)cc2c(=O)n3ccccc3nc21	.	76	.	.	.	.
COc1ccc(Cl)cc1C(=O)CSc1nnnn1C1CCCC1	.	.	.	.	.	.
Cc1cc(O)ccc1C1(c2ccc(O)cc2C)OC(=O)c2ccccc21	.	.	.	.	.	.
CCN(C[C@H]1N[C@@](CC)(C(=O)OC)[C@H]2C(=O)N(C)C(=O)[C@@H]12)S(=O)(=O)c1ccccc1	.	.	.	.	.	.
COc1cc(/C=C2\SC(=S)N(NC(=O)c3ccccc3O)C2=O)ccc1O	.	.	35	.	.	.
O=C(NN=Cc1ccc(F)cc1)C1CC1	.	/	/	/	.	.
Cc1cccc(-n2nnnc2SCn2nnc3ccccc3c2=O)c1	27	.	.	.	.	.
FC(F)(F)c1cccc(NC(=S)NC2CCCC2)c1	25	.	.	.	.	.
O=C(Cc1csc(NC(=O)Nc2ccc(Cl)cc2)n1)NCc1ccccn1	.	.	.	.	.	.
COc1ccc(CNc2nc(NCc3ccc(OC)c(OC)c3)n(C(=O)c3cccs3)n2)cc1OC	.	44.3	.	.	.	.
COc1cccc(/C=N/NC(=O)CSc2nnc(C)n2-c2ccccc2)c1O	.	.	.	.	.	.
Cn1cnc(S(=O)(=O)NCc2ccc(Br)cc2)c1	.	.	.	.	.	.
CCc1ccc(OCC(=O)NNC(=O)CNC(=O)c2ccc(Br)o2)cc1	.	.	.	.	.	.
CCOC(=O)C1C(=O)C=C(c2ccc(C)cc2)CC1c1ccccc1 (centres undefined)	.	.	.	.	.	.
CC1Sc2ccc(S(=O)(=O)N3CCC(C(=O)Nc4cccc(Cl)c4)CC3)cc2NC1=O (centres undefined)	.	.	58	.	.	.
COc1ccc(C(=O)Nc2nnc(CCc3ccccc3)s2)c(OC)c1	34.9	.	.	.	.	.
CCCc1cc(NCc2ccccn2)n2c(nc3ccccc32)c1C#N	.	.	.	.	.	15
Cc1ccc(C(=O)Nc2cccc(NC(=O)c3cccs3)c2)c(C)c1	.	64	.	.	.	.
COc1cc(Nc2c3c(nc4ccccc24)CCCC3)cc(OC)c1OC	.	.	.	.	.	17
O=C(CCC(=O)OCC(=O)c1cccc([N+](=O)[O-])c1)Nc1cccc(Cl)c1Cl	.	.	.	.	.	.
SMILES	CHO-K1 Ca antag	OX1R antag-1	CHO parental Ca	OX1R antag-2	CHO-K1 Ca PAM	M1 ag parental
COc1ccc(-c2cc3c(=O)n(CC(=O)NCCCN4CCC(Cc5ccccc5)CC4)ncn3n2)cc1	.	.	40	.	.	.
COc1ccc(/C=C2\SC(=S)N(NC(=O)c3ccncc3)C2=O)cc1OC	/	.	.	.	/	/
COc1ccc(COc2cccc3ccc(C)nc23)cc1F	.	.	.	.	.	.
CN1CCN(CCc2nc3cc(NC(=O)COc4ccc(Cl)cc4)ccc3n2C)CC1	26	.	.	.	.	.
Cc1ccc(CN2CC(N3CCCC3)CS2(=O)=O)cc1 (centres undefined)	.	/	/	/	.	.
CC(C)CN(C1CCS(=O)(=O)C1)S(=O)(=O)c1ccc(C(C)C)cc1 (centres undefined)	.	.	.	.	.	.
O=C(NCc1ccco1)C1CCN(C(=O)c2ccc(Cl)cc2)CC1	.	.	.	.	.	.
O=C(Nc1cc(-c2ccccc2)nn1-c1ccccc1)c1ccccc1F	.	.	.	.	.	.
CCc1cc2cc(C)ccc2nc1SCC(=O)NNC(=O)c1ccco1	.	48	.	.	.	.
O=C(Nc1cccc(C(=O)Nc2cccc(Br)c2)c1)c1ccccc1	25.4	.	.	.	.	.
COc1cc2sc3cc(NCCCN4CCOCC4)ccc3c(=O)c2cc1OC	.	63	.	.	.	.
O=[N+]([O-])c1ccc(NC(=S)NCCc2ccccc2)cc1	.	47	51	.	.	.
CCOc1cccc(=O)c2c(C)n(Cc3ccccc3)c(C)c12	.	.	.	.	.	23
O=C(Nc1ccc(Cl)cc1)c1ccc(CN2CCc3ccccc3C2)cc1	.	.	.	.	.	.
CCN(CC)C(=O)C1=C(C)N(CCCOC)C(=O)C(CC(=O)NCCc2ccccn2)C1 (centres undefined)	30	/	/	/	.	.
COC(=O)C1CCN(C(=O)Nc2ccccc2)CC1	.	.	.	.	.	.
Cc1ncoc1C(=O)Nc1ncc([N+](=O)[O-])s1	.	.	.	.	.	.
CC(C)(C)OC(=O)NCCCCCNC(=O)c1nc[nH]c1C(=O)NCCCCCNC(=O)OC(C)(C)C	.	.	.	.	.	.
CN(C)S(=O)(=O)c1ccc(Cl)c(NC(=O)CSc2nc3c(cc2C#N)C(=O)CCC3)c1	.	.	.	.	.	16.6
Cc1ccccc1Cn1nc(C)c(NC(=O)/C=C/c2cnn(C)c2C)c1C	.	.	.	.	.	.
CCCCCn1c(=NC(=O)c2ccco2)c(C(=O)OCC)cc2c(=O)n3ccccc3nc21	.	51	.	.	.	.
CCCCNc1c2c3c(cccc3n(C)c1=O)C(=O)c1ccccc1-2	69	.	77	91	.	123
Cn1c(/C=C/c2cccc(Br)c2)nc2ccccc2c1=O	.	60.2	.	.	.	.
CN(C)C(CNC(=O)c1ccc2c(c1)S(=O)(=O)c1ccccc1C2=O)c1ccco1 (centres undefined)	.	74.3	.	.	.	.
Cc1ccc(NC(=O)CN(C)S(=O)(=O)c2cccc3cccnc23)cc1F	.	.	.	.	.	.
